Assay results reported in ChEMBL document CHEMBL5724801, “EUbOPEN Chemogenomics Library - Multiplex” (2024).
“And” between values parts separate entries of the source, which are not always exact repeats. Equal values may be shown once.

Tested on: U2OS
Assay: Multiplex assay against U2OS
Format: toxicity, cell-based
Conditions: human, 12 h, 1 µM, compound concentration 1 uM
Outline: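 Hoechst33342, BioTracker Green Microtubule Cytoskeleton Dye, MitoTracker Red and Annexin V Alexa Fluor 680 were added to live cells at seeding, and imaging on a CQ1 microscope at 37°C and 5% CO2 followed compound addition. Gating by CellPathfinder machine learning separated cells into Hoechst high-intensity objects or normal cells, then normal cells into healthy, pyknosed or fragmented nuclei, then pyknosed cells into mitotic or apoptotic. Per cents of healthy-nucleus cells are reported for the tubulin, mitochondrial-mass and membrane-permeability phenotypes.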

Structure (SMILES) | Population Apoptotic (%) | Population Fragmented Nuclei (%) | Population Healthy Nuclei (%) | Population Hoechst High Intensity Objects (%) | Population Membrane Permeable-Phenotype (%) | Population Mitochondria Different-Phenotype (%) | Population Mitotic Cells (%) | Population Normal (%) | Population Pyknosed Nuclei (%) | Population Tubulin-Different-Phenotype (%)
N[C@@]1(C(=O)O)CO[C@H]2[C@H](C(=O)O)[C@H]21 [LY-379268] | 85% and 100% | 20% and 17% | 76% and 79% | 0% | 2% and 8% | 1% and 2% | 14% and 0% | 99% | 3% and 2% | 1% and 3%
Cl.Clc1ccc2nsnc2c1NC1=NCCN1 [TIZANIDINE HYDROCHLORIDE] | 82% and 85% | 20% and 10% | 73% and 78% | 2% and 1% | 6% and 3% | 1% and 2% | 17% and 14% | 97% and 98% | 5% and 10% | 2% and 3%

Same assay, conditions: human, 12 h, 1 µM, compound concentration 1 uM

Structure (SMILES) | Total Cell Count
N[C@@]1(C(=O)O)CO[C@H]2[C@H](C(=O)O)[C@H]21 [LY-379268] | 211 and 108
Cl.Clc1ccc2nsnc2c1NC1=NCCN1 [TIZANIDINE HYDROCHLORIDE] | 306 and 140

Same assay, conditions: human, 12 h, 10 µM, compound concentration 10 uM

Structure (SMILES) | Population Apoptotic (%) | Population Fragmented Nuclei (%) | Population Healthy Nuclei (%) | Population Hoechst High Intensity Objects (%) | Population Membrane Permeable-Phenotype (%) | Population Mitochondria Different-Phenotype (%) | Population Mitotic Cells (%) | Population Normal (%) | Population Pyknosed Nuclei (%) | Population Tubulin-Different-Phenotype (%)
N[C@@]1(C(=O)O)CO[C@H]2[C@H](C(=O)O)[C@H]21 [LY-379268] | 63% and 80% | 30% and 19% | 61% and 77% | 0% and 1% | 8% and 4% | 2% and 1% | 36% and 20% | 99% and 98% | 7% and 3% | 3% and 1%
Cl.Clc1ccc2nsnc2c1NC1=NCCN1 [TIZANIDINE HYDROCHLORIDE] | 77% and 90% | 31% and 22% | 61% and 66% | 2% | 7% and 14% | 2% and 7% | 22% and 10% | 97% | 6% and 10% | 

Same assay, conditions: human, 12 h, 10 µM, compound concentration 10 uM

Structure (SMILES) | Total Cell Count
N[C@@]1(C(=O)O)CO[C@H]2[C@H](C(=O)O)[C@H]21 [LY-379268] | 264 and 143
Cl.Clc1ccc2nsnc2c1NC1=NCCN1 [TIZANIDINE HYDROCHLORIDE] | 280 and 98

Same assay, conditions: human, 24 h, 1 µM, compound concentration 1 uM

Structure (SMILES) | Population Apoptotic (%) | Population Fragmented Nuclei (%) | Population Healthy Nuclei (%) | Population Hoechst High Intensity Objects (%) | Population Mitochondria Different-Phenotype (%) | Population Mitotic Cells (%) | Population Normal (%) | Population Pyknosed Nuclei (%) | Population Tubulin-Different-Phenotype (%) | Total Cell Count
N[C@@]1(C(=O)O)CO[C@H]2[C@H](C(=O)O)[C@H]21 [LY-379268] | 88% and 100% | 20% and 11% | 71% and 79% | 1% and 0% | 1% and 2% | 11% and 0% | 98% and 100% | 7% and 9% | 1% and 6% | 245 and 133
Cl.Clc1ccc2nsnc2c1NC1=NCCN1 [TIZANIDINE HYDROCHLORIDE] | 90% and 89% | 19% and 15% | 72% and 73% | 0% and 4% | 2% and 4% | 9% and 10% | 99% and 95% | 8% and 11% | 5% and 6% | 381 and 172

Same assay, conditions: human, 24 h, 1 µM, compound concentration 1 uM

Structure (SMILES) | Population Membrane Permeable-Phenotype (%)
Cl.Clc1ccc2nsnc2c1NC1=NCCN1 [TIZANIDINE HYDROCHLORIDE] | 4% and 7%

Same assay, conditions: human, 24 h, 10 µM, compound concentration 10 uM

Structure (SMILES) | Population Apoptotic (%) | Population Fragmented Nuclei (%) | Population Healthy Nuclei (%) | Population Hoechst High Intensity Objects (%) | Population Membrane Permeable-Phenotype (%) | Population Mitochondria Different-Phenotype (%) | Population Mitotic Cells (%) | Population Normal (%) | Population Pyknosed Nuclei (%) | Population Tubulin-Different-Phenotype (%)
N[C@@]1(C(=O)O)CO[C@H]2[C@H](C(=O)O)[C@H]21 [LY-379268] | 81% and 90% | 25% and 16% | 66% and 77% | 1 | 8% and 4% | 1% and 4% | 18% and 10% | 98 | 7% and 6% | 2% and 4%
Cl.Clc1ccc2nsnc2c1NC1=NCCN1 [TIZANIDINE HYDROCHLORIDE] | 65% and 86% | 29% and 25% | 62% and 61% | 2 | 4% and 12% | 1% and 7% | 34% and 13% | 97 | 8% and 13% | 1% and 11%

Same assay, conditions: human, 24 h, 10 µM, compound concentration 10 uM

Structure (SMILES) | Total Cell Count
N[C@@]1(C(=O)O)CO[C@H]2[C@H](C(=O)O)[C@H]21 [LY-379268] | 284 and 165
Cl.Clc1ccc2nsnc2c1NC1=NCCN1 [TIZANIDINE HYDROCHLORIDE] | 327 and 118

Same assay, conditions: human, 48 h, 1 µM, compound concentration 1 uM

Structure (SMILES) | Population Apoptotic (%) | Population Fragmented Nuclei (%) | Population Healthy Nuclei (%) | Population Hoechst High Intensity Objects (%) | Population Membrane Permeable-Phenotype (%) | Population Mitochondria Different-Phenotype (%) | Population Mitotic Cells (%) | Population Normal (%) | Population Pyknosed Nuclei (%) | Population Tubulin-Different-Phenotype (%)
N[C@@]1(C(=O)O)CO[C@H]2[C@H](C(=O)O)[C@H]21 [LY-379268] | 92% and 100% | 13% and 15% | 79% and 72% | 1% and 2% | 3% and 11% | 2% and 5% | 7% and 0% | 98% and 97% | 7% and 12% | 3% and 5%
Cl.Clc1ccc2nsnc2c1NC1=NCCN1 [TIZANIDINE HYDROCHLORIDE] | 86% and 90% | 11% and 17% | 80% and 74% | 1% and 3% | 2% and 5% | 1% and 2% | 13% and 9% | 98% and 96% | 7% and 8% | 2% and 3%

Same assay, conditions: human, 48 h, 1 µM, compound concentration 1 uM

Structure (SMILES) | Total Cell Count
N[C@@]1(C(=O)O)CO[C@H]2[C@H](C(=O)O)[C@H]21 [LY-379268] | 348 and 178
Cl.Clc1ccc2nsnc2c1NC1=NCCN1 [TIZANIDINE HYDROCHLORIDE] | 512 and 260

Same assay, conditions: human, 48 h, 10 µM, compound concentration 10 uM

Structure (SMILES) | Population Apoptotic (%) | Population Fragmented Nuclei (%) | Population Healthy Nuclei (%) | Population Hoechst High Intensity Objects (%) | Population Membrane Permeable-Phenotype (%) | Population Mitochondria Different-Phenotype (%) | Population Mitotic Cells (%) | Population Normal (%) | Population Pyknosed Nuclei (%) | Population Tubulin-Different-Phenotype (%)
N[C@@]1(C(=O)O)CO[C@H]2[C@H](C(=O)O)[C@H]21 [LY-379268] | 92% and 90% | 24% and 11% | 68% and 83% | 2% | 9% and 3% | 2% | 7% and 9% | 97% | 7% and 4% | 3%
Cl.Clc1ccc2nsnc2c1NC1=NCCN1 [TIZANIDINE HYDROCHLORIDE] | 93% and 76% | 18% and 22% | 75% and 65% | 2% and 4% | 5% and 15% | 1% and 5% |  | 97% and 95% | 6% and 11% | 3% and 7%

Same assay, conditions: human, 48 h, 10 µM, compound concentration 10 uM

Structure (SMILES) | Total Cell Count
N[C@@]1(C(=O)O)CO[C@H]2[C@H](C(=O)O)[C@H]21 [LY-379268] | 383 and 228
